From ChEMBL document CHEMBL1629434, “Cholesterol-based α-phenyl-N-tert-butyl nitrone derivatives as antioxidants against light-induced retinal degeneration” (Bioorg Med Chem Lett, 2010) come the findings set out here.

Each structure is given as a SMILES string. The source made the active and inactive calls. The calls are words filed in the database; no cut-off is given here.

For data set [1], the species on record is Rattus norvegicus. Kind of data set: Protection against light-induced photoreceptor degradation in albino rat retina exposed to bright fluorescent light assessed as reduction in ONL thickness on superior side at 1 mM, intravitreally after 24 hrs. Type of data set: functional, organism-based. An outline of the steps:
(§1)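 Albino rats got a 2 µL intravitreal injection 18 h before 24 h exposure to bright fluorescent light. Compounds insoluble in PBS 1× at 1 mM were given in DMSO 2%; PBS-soluble ones were given in PBS 1×. Untreated-unexposed and DMSO 2% groups served as controls.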

Data set [2] can be described thus: Solubility of the compound at 1 mM in 2% DMSO. Format: physicochemical. The note with it: 1000 µM.
The nature of data set [3]: Solubility of the compound at 1 mM in PBS. Format: physicochemical. The note with it: buffer, 1000 µM.
Data set [4] is filed under the species Rattus norvegicus. As to the kind of experiment: Protection against light-induced photoreceptor degradation in albino rat retina exposed to 12 hrs dark and 12 hrs light assessed as reduction in ONL thickness at 1 mM, intravitreally after 24 hrs. Type of data set: functional, organism-based. The method in brief:
as §1

For data set [5], the species on record is Rattus norvegicus. As to the kind of experiment: Protection against light-induced photoreceptor degradation in albino rat retina exposed to 12 hrs dark and 12 hrs light assessed as reduction in ONL thickness on superior side at 9 mM, intravitreally after 24 hrs. Type of data set: functional, organism-based. An outline of the steps: as §1
The species named for data set [6] is Rattus norvegicus. As to the kind of experiment: Protection against light-induced photoreceptor degradation in albino rat retina exposed to 12 hrs dark and 12 hrs light assessed as reduction in ONL thickness on inferior side at 9 mM, intravitreally after 24 hrs. Type of data set: functional, organism-based. The method in brief:
as §1

Data set [7] can be described thus: Half life in albino rat retina. Type of data set: ADME, tissue-based.

`CC(C)CCC[C@@H](C)[C@H]1CC[C@H]2[C@@H]3CC=C4C[C@@H](OCCC(=O)NCC(C)(C)/[N+]([O-])=C/c5ccc(CNC(=O)[C@@H](O)[C@H](O)[C@H](O[C@@H]6O[C@H](CO)[C@H](O)[C@H](O)[C@H]6O)[C@@H](O)CO)cc5)CC[C@]4(C)[C@H]3CC[C@]12C`: in the data set filed under Rattus norvegicus [1], the result was inactive. Also, the solubility entry in data set [2] is reported as “soluble”; in data set [3], “Insoluble”.
Take `CC(C)CCC[C@@H](C)[C@H]1CC[C@H]2[C@@H]3CC=C4C[C@@H](OCCC(=O)NCc5ccc(/C=[N+](\[O-])C(C)(C)CNC(=O)[C@@H](O)[C@H](O)[C@H](O[C@@H]6O[C@H](CO)[C@H](O)[C@H](O)[C@H]6O)[C@@H](O)CO)cc5)CC[C@]4(C)[C@H]3CC[C@]12C`: the result in the data set filed under Rattus norvegicus [1] was Active. For the same compound, the results for the solubility entry in data set [2] and in data set [3] were “soluble” and “Insoluble”, respectively.
Turning to `CC(C)(C)/[N+]([O-])=C/c1ccccc1`, the result in the data set listed under Rattus norvegicus [4] was inactive. Further, the result in the data set filed under Rattus norvegicus [5] and in the data set filed under Rattus norvegicus [6] was Active. The compound also had a half-life in data set [7] of 2 h.

As usually defined, the half-life is how long it takes for the measured level to halve. Low values mean rapid decline, high ones slow decline.
